Test results as given in ChEMBL document CHEMBL3797149, “1-Sulfonyl-6-Piperazinyl-7-Azaindoles as potent and pseudo-selective 5-HT6 receptor antagonists” (Bioorg Med Chem Lett, 2016).
Active and inactive are the calls of the source. No cut-off for these calls is given here.

What was measured:
D(2) dopamine receptor [1] = molecular target: T1, D(2) dopamine receptor (Homo sapiens, UniProt P14416); assay: Displacement of [3H]NMSP from human dopamine D2S receptor expressed in CHO cell membrane incubated for 1 hr by scintillation counting method; type: cell membranes
T1 sequence (P14416 whole entry): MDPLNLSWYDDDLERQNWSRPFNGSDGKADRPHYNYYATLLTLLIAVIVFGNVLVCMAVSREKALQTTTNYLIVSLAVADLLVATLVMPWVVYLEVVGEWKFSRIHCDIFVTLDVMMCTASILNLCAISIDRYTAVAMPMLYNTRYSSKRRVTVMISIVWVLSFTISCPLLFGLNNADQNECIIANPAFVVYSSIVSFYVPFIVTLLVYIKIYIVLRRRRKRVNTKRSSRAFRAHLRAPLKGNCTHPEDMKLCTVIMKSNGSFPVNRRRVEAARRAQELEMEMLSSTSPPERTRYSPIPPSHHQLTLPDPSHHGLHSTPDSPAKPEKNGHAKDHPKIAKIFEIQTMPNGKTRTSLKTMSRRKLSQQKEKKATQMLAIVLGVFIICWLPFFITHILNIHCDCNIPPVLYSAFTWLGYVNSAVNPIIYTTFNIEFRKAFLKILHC
In short: (§1)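 Competition binding: [3H]-LSD displacement for 5-HT6 and [3H]-NMSP displacement for D2. Eight compound concentrations, 5 × 10^-6 to 5 × 10^-13 M, each tested in triplicate. Affinity is reported as Ki.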

CHO = assay: Selectivity ratio of Ki for human dopamine D2S receptor expressed in CHO cell membrane to Ki for human 5HT6 receptor in HEK293 cell membrane; type: cell-based
In short: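 Ki values come from in-house competition binding: [3H]-LSD displacement at 5-HT6 and [3H]-NMSP displacement at D2. Compounds were tested at eight concentrations from 5×10^-6 to 5×10^-13 M in triplicate. The ratio is D2 Ki divided by 5-HT6 Ki.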

[2] = molecular target: T2, 5-hydroxytryptamine receptor 6 (Homo sapiens, UniProt P50406); assay: Displacement of [3H]LSD from human 5HT6 receptor in HEK293 cell membrane incubated for 1 hr by scintillation counting method; type: cell membranes; in short: as §1
T2 sequence (P50406 whole entry): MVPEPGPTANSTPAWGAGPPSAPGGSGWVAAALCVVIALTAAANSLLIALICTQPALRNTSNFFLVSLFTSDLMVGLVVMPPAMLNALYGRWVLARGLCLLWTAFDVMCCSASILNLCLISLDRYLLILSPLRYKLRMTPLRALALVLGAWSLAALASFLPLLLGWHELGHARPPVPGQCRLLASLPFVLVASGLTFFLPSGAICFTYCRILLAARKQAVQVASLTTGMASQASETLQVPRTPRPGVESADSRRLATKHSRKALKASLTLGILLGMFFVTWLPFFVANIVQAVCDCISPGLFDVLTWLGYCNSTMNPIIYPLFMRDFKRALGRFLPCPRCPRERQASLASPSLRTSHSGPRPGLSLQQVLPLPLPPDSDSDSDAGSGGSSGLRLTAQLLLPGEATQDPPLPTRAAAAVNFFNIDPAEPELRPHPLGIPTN

[3] = Kinetic solubility in sorensen buffer at pH 7.4 incubated for 1 hr by UV-Visible spectrophotometry; type: physicochemical; conditions: read-out: Kinetic_solubility
Mus musculus [4] = assay: Procognitive effect in CD1 mouse assessed as reversal of scopolamine-induced amnesia by measuring time spent in open arm in acquisition phase at 0.3 to 10 mg/kg, sc pretreated for 10 mins followed by scopolamine injection measured after 30 mins by elevated […] maze test; type: functional, organism-based
In short: (§2)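 Elevated plus maze in mice. Test article is given subcutaneously, then scopolamine 10 min later. In the acquisition phase (T1), open-arm time % ([open/(open+enclosed)]×100) and transfer latency to the enclosed arm are recorded. Retention phase (T2) follows 24 h later. n = 13–15 per group; data shown as mean ± SEM and median.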

Mus musculus [5] = assay: Procognitive effect in CD1 mouse assessed as reversal of scopolamine-induced amnesia by measuring time spent in open arm in retention phase at 0.3 to 10 mg/kg, sc pretreated for 10 mins followed by scopolamine injection measured after 24 hrs by elevated […] maze test; type: functional, organism-based; in short: as §2
D(2) dopamine receptor [6] = molecular target: T1, D(2) dopamine receptor; assay: Displacement of [3H]methyl-spiperone from human recombinant dopamine D2S receptor expressed in HEK293 cells at 1 uM incubated for 60 mins by scintillation counting method relative to control; type: cell-based
In short: (§3)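 Single-point screen at 1 µM (final) within a 106-target panel of neurotransmitter receptors, transporters and ion channels. Read-out is % radioligand displacement.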

[7] = molecular target: D(3) dopamine receptor (Homo sapiens) (UniProt P35462); assay: Displacement of [3H]methyl-spiperone from human recombinant dopamine D3 receptor expressed in CHO cells at 1 uM incubated for 60 mins by scintillation counting method relative to control; type: cell-based
D(3) dopamine receptor (Homo sapiens), sequence (P35462 whole entry): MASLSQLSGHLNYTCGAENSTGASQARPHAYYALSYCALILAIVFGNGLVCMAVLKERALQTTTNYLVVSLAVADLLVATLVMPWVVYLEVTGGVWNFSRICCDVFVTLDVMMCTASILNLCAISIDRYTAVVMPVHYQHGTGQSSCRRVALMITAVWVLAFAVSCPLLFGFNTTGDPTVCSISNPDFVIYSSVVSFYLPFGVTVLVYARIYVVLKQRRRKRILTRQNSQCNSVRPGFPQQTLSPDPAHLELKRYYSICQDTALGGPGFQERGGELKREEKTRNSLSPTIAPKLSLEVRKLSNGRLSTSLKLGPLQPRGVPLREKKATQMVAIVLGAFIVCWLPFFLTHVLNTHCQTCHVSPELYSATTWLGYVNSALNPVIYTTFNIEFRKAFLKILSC
In short: (§4)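 Tested at a single concentration in a contract panel of 106 neurotransmitter receptors, transporters and ion channels. Read-out is percent radioligand displacement.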

[8] = molecular target: T2, 5-hydroxytryptamine receptor 6; assay: Displacement of [3H]LSD from human recombinant 5HT6 receptor expressed in CHO cells at 1 uM incubated for 120 mins by scintillation counting method relative to control; type: cell-based; in short: as §3
[9] = molecular target: 5-hydroxytryptamine receptor 1B (Rattus norvegicus) (UniProt P28564); assay: Displacement of [125I]CYP from 5HT1B receptor in rat cerebral cortex at 1 uM incubated for 120 mins by scintillation counting method relative to control; type: tissue-based; in short: as §4
5-hydroxytryptamine receptor 1B (Rattus norvegicus), sequence (P28564 whole entry): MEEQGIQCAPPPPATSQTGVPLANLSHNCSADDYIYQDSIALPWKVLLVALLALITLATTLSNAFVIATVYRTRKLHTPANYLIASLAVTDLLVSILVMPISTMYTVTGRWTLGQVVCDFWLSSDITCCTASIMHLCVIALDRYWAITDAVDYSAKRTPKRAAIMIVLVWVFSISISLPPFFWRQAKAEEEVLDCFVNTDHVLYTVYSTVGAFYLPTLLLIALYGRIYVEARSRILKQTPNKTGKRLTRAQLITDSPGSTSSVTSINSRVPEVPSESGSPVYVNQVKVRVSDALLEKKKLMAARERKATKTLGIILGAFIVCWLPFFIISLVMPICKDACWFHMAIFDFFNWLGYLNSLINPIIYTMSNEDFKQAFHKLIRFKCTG

[10] = Passive permeability of compound after 4 hrs by sink-PAMPA assay; type: ADME; conditions: read-out: permeability
Cytochrome P450 3A4 = Cytochrome P450 3A4 (Homo sapiens, UniProt P08684); assay: Inhibition of human recombinant CYP3A4 using 7-benzyloxy-trifluoromethylcoumarin as substrate incubated for 30 mins by fluorescence analysis in presence of NADPH; type: ADME
Cytochrome P450 3A4, sequence (P08684 whole entry): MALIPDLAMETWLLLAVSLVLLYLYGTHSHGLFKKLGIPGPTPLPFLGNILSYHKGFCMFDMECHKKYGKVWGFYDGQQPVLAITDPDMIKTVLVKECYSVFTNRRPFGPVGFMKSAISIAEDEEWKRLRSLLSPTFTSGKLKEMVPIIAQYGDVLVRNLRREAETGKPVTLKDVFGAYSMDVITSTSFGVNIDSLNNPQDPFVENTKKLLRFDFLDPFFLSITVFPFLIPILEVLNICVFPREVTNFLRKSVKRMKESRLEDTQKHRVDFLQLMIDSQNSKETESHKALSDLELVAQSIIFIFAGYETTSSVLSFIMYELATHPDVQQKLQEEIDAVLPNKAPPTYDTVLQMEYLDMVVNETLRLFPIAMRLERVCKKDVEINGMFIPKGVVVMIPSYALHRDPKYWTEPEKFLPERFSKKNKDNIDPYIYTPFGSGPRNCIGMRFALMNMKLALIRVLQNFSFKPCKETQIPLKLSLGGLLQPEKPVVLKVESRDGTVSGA

Cytochrome P450 2D6 = Cytochrome P450 2D6 (Homo sapiens, UniProt P10635); assay: Inhibition of human recombinant CYP2D6 using AMMC as substrate incubated for 45 mins by fluorescence analysis in presence of NADPH; type: ADME
Cytochrome P450 2D6, sequence (P10635 whole entry): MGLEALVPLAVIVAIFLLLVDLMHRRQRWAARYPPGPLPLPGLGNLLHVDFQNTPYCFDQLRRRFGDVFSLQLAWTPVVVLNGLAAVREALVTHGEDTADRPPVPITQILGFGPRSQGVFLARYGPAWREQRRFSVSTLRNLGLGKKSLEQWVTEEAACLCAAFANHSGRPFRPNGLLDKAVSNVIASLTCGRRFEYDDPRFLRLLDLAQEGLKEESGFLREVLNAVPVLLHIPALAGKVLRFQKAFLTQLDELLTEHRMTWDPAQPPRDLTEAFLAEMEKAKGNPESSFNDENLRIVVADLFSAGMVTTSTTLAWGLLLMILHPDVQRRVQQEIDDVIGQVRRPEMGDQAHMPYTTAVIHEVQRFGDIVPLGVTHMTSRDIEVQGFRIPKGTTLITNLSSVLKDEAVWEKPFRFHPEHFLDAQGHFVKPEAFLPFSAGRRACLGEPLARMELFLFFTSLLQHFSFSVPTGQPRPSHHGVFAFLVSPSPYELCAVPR

| Structure (SMILES) | Ki (D(2) dopamine receptor [1]) | Ki [2] | Ratio Ki (CHO) | other results |
| --- | --- | --- | --- | --- |
| CC(C)CS(=O)(=O)n1ccc2c(-c3ccc(C(F)(F)F)cc3)cc(N3CCN(C)CC3)nc21.O=C(O)/C=C/C(=O)O |  |  |  | solubility kinetic at 1 h [3]: 20 µg/mL |
| CN1CCN(c2cc(-c3ccc(C(F)(F)F)cc3)c3ccn(S(=O)(=O)C4CCCCC4)c3n2)CC1 | > 2000 nM | 15 nM | > 133 |  |
| CC(C)CS(=O)(=O)n1ccc2c(-c3ccc(C(F)(F)F)cc3)cc(N3CCN(C)CC3)nc21 |  |  | 80 | Activity (Mus musculus [4]): Active; Activity (Mus musculus [5]): Active |
| CN1CCN(c2cc(-c3ccc(C(F)(F)F)cc3)c3ccn(S(C)(=O)=O)c3n2)CC1 | 1230 nM | 54 nM | 22 |  |
| CC(C)CS(=O)(=O)n1ccc2c(-c3cccc(C(F)(F)F)c3)cc(N3CCN(C)CC3)nc21 | 630 nM | 48 nM | 13 |  |
| CC(C)CS(=O)(=O)n1ccc2c(-c3ccc(C(F)(F)F)cc3)cc(N3CCN(C)CC3)nc21.O=S(=O)(O)O |  |  |  | solubility kinetic at 1 h [3]: 10 µg/mL |
| Cc1noc(C)c1-c1cc(N2CCN(C)CC2)nc2c1ccn2S(=O)(=O)CC(C)C | > 2000 nM | 129 nM | > 15 |  |
| CC(C)CS(=O)(=O)n1ccc2c(-c3ccc(C(F)(F)F)cc3)cc(N3CCN(C)CC3)nc21.O=C(O)CC(O)(CC(=O)O)C(=O)O |  |  |  | solubility kinetic at 1 h [3]: 14 µg/mL |
| CC(C)CS(=O)(=O)n1ccc2c(-c3ccc(OCc4ccccc4)cc3)cc(N3CCN(C)CC3)nc21 | 86 nM | 290 nM | 0.3 |  |
| Br.CC(C)CS(=O)(=O)n1ccc2c(-c3ccc(C(F)(F)F)cc3)cc(N3CCN(C)CC3)nc21 |  |  |  | solubility kinetic at 1 h [3]: 65 µg/mL |
| Cc1cc(-c2cc(N3CCN(C)CC3)nc3c2ccn3S(=O)(=O)CC(C)C)c(C)s1 | 640 nM | 12 nM | 53 |  |
| CC(C)CS(=O)(=O)n1ccc2c(-c3ccc4[nH]ccc4c3)cc(N3CCN(C)CC3)nc21 | 382 nM | 5 nM | 76 |  |
| CC(C)CS(=O)(=O)n1ccc2c(-c3cnn(C)c3)cc(N3CCN(C)CC3)nc21 | > 2000 nM | 87 nM | > 23 |  |
| CC(C)CS(=O)(=O)n1ccc2c(-c3ccc(C(F)(F)F)cc3)cc(N3CCN(C)CC3)nc21.O=C(O)C(O)C(O)C(=O)O |  |  |  | solubility kinetic at 1 h [3]: 11 µg/mL |
| COCCS(=O)(=O)n1ccc2c(-c3ccc(C(F)(F)F)cc3)cc(N3CCN(C)CC3)nc21 | 52 nM | 8 nM | 6 |  |
| CC(C)CS(=O)(=O)n1ccc2c(-c3ccc(C(F)(F)F)cc3)cc(N3CCN(C)CC3)nc21.Cl |  |  |  | solubility kinetic at 1 h [3]: 14 µg/mL |
| CC(C)CS(=O)(=O)n1ccc2c(-c3ccccc3C(F)(F)F)cc(N3CCN(C)CC3)nc21 | 113 nM | 24 nM | 5 |  |

More lines, main results first:

| Ki (D(2) dopamine receptor [1]) | Ki [2] | Structure (SMILES) | Ratio Ki (CHO) | other results |
| --- | --- | --- | --- | --- |
| 108 nM | 22 nM | CC(C)CS(=O)(=O)n1ccc2c(-c3ccc(O)cc3)cc(N3CCN(C)CC3)nc21 | 5 |  |
| 25 nM | 6 nM | CC(C)S(=O)(=O)n1ccc2c(-c3ccc(C(F)(F)F)cc3)cc(N3CCN(C)CC3)nc21 | 4 |  |
| > 2000 nM | 7 nM | CN1CCN(c2cc(-c3ccc(C(F)(F)F)cc3)c3ccn(S(=O)(=O)C4CCOCC4)c3n2)CC1 | > 285 |  |
| 22 nM | 2 nM | COc1ccc(-c2cc(N3CCN(C)CC3)nc3c2ccn3S(=O)(=O)CC(C)C)cc1 | 9 |  |
| > 2000 nM | 231 nM | CC(C)CS(=O)(=O)n1ccc2c(-c3ccc(=O)[nH]c3)cc(N3CCN(C)CC3)nc21 | > 8 |  |
| 614 nM | 11 nM | CCc1ccc(-c2cc(N3CCN(C)CC3)nc3c2ccn3S(=O)(=O)CC(C)C)cc1 | 56 |  |
| 547 nM | 16 nM | CC(C)CS(=O)(=O)n1ccc2c(-c3ccccc3)cc(N3CCN(C)CC3)nc21 | 35 |  |
| > 2000 nM | 36 nM | CC(C)CS(=O)(=O)n1ccc2c(-c3cccnc3)cc(N3CCN(C)CC3)nc21 | > 55 |  |
| 205 nM | 7 nM | CC(C)CS(=O)(=O)n1ccc2c(-c3ccc(C#N)cc3)cc(N3CCN(C)CC3)nc21 | 29 |  |
| > 2000 nM | > 2000 nM | CC(C)CS(=O)(=O)n1ccc2c(-c3ccc(C(=O)N(C)C)cc3)cc(N3CCN(C)CC3)nc21 |  |  |
| 1700 nM | 3 nM | CC(C)CS(=O)(=O)n1ccc2c(-c3ccc(C(F)(F)F)cc3)cc(N3CCNCC3)nc21 |  | inhibition (D(2) dopamine receptor [6]): 60%; inhibition [7]: 94%; inhibition [8]: 100%; inhibition [9]: 72%; Papp at 4 h [10]: 92 ×10⁻⁶ cm/s; IC50 (Cytochrome P450 3A4): < 1100 nM; IC50 (Cytochrome P450 2D6): > 10000 nM |
